Data set [1] is described as follows: Lipophilicity, log D of the compound. The data set is classed as physicochemical. The settings on record: octanol/water.
The nature of data set [2]: Metabolic stability in human liver microsomes assessed as compound remaining measured at […]. Particulars: read-out: Stability. The data set is classed as ADME. For orientation: Liver microsomes are a subcellular fraction often used to study metabolism.
The nature of data set [3]: Metabolic stability in mouse liver microsomes assessed as compound remaining measured at 30 mins. Format: ADME. Particulars: read-out: Stability.
Data set [4] can be described thus: Total plasma concentration in NMRI mouse infected with Plasmodium berghei ANKA at 50 mg/kg, po qd administered on day 1 to 3 post infection measured at 4 hrs post last dose. Also on record: dose 50 mg/kg, route oral. The data set is classed as ADME, organism-based. A digest of the protocol:
(§1)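 4-day Peters test in groups of 3 mice infected iv on day 0. Oral dosing was 50 mg/kg once daily at 4, 24, 48 and 72 h post-infection. The monohydrochloride salt was dissolved in 30:70 EtOH/Tween-80 and diluted 10-fold with water. Blood was sampled for total plasma compound levels.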

A short description of data set [5]: Total plasma concentration in NMRI mouse infected with Plasmodium berghei ANKA at 50 mg/kg, po qd administered on day 1 to 3 post infection measured at 1 hr post last dose. Format: ADME, organism-based. Also on record: dose 50 mg/kg, route oral. In short, it runs like this: as §1
Data set [6] concerns Rattus norvegicus. The experiment in a line: Half life in rat at […], iv. Format: ADME, organism-based. Also on record: dose 4.5 mg/kg, route intravenous. Particulars: in vivo.
Data set [7] is described as follows: Oral bioavailability in rat at 21 mg/kg. The data set is classed as ADME, organism-based. Particulars: in vivo.
For data set [8], the system named is Rattus norvegicus. The experiment in a line: Volume of distribution in rat at […], iv and 21 mg/kg, po. Format: ADME, organism-based. Particulars: in vivo.

The results in this text go back to ChEMBL document CHEMBL3259664, “Optimization of an imidazopyridazine series of inhibitors of Plasmodium falciparum calcium-dependent protein kinase 1 (PfCDPK1)” (J Med Chem, 2014).

As a reminder, the logD is lipophilicity at a set pH, counting ionised and neutral species. Read a high logD as higher lipophilicity. The term bioavailability denotes the share of a dose that reaches the circulation, judged against a reference dose that is usually intravenous.

The compound `CN1CCC(Nc2ccc3ncc(-c4cnc(Nc5ncccc5F)nc4)n3n2)CC1` had a logD in data set [1] of 1.4. The remaining in data set [2] is 98%. In addition, the remaining at 0.5 h in data set [3] worked out at 85%.
Take `N[C@H]1CC[C@H](Nc2ccc3ncc(-c4cnc(Nc5ncccc5F)nc4)n3n2)CC1`: the logD in data set [1] was determined as 0.2. For the same compound, the remaining in data set [2] amounted to 93%. In addition, the remaining at 0.5 h in data set [3] amounted to 85%.
Taken in the same sequence, the figures for `CN1CCC(Nc2ccc3ncc(-c4ccc(Nc5ncc(F)cc5F)cc4)n3n2)CC1` were 3.7, 78% and 58%.
`CN1CCC(Oc2ccc3ncc(-c4cnc(Nc5ncccc5F)nc4)n3n2)CC1` registered a logD in data set [1] of 1.5.
The same measure, in the same setting: the value for `Fc1cccnc1Nc1ncc(-c2cnc3ccc(N4CCNCC4)nn23)cn1` was 0.7.
The same measure, in the same setting: the value for `Fc1cccnc1Nc1ncc(-c2cnc3ccc(N[C@H]4CC[C@H](N5CCOCC5)CC4)nn23)cn1` was 3.2; that for `Fc1cccnc1Nc1ncc(-c2cnc3ccc(NCCN4CCOCC4)nn23)cn1` was 2.9.
Turning to `N[C@H]1CC[C@H](Nc2ccc3ncc(-c4cnc(NCc5ccccn5)nc4)n3n2)CC1`, the log distribution coefficient (logD) in data set [1] was found to be 0.4. Also, in data set [2], the remaining is 95%. Besides, in data set [3], the remaining at 0.5 h amounted to 95%.
Regarding `Fc1cccnc1Nc1ccc(-c2cnc3ccc(N[C@H]4CC[C@H](N5CCCC5)CC4)nn23)cc1`, the logD in data set [1] is recorded as 3.3. In data set [2], the remaining came out at 60%. Moreover, in data set [3], the remaining at 0.5 h was found to be 82%.
The compound `CN1CCC(Nc2ccc3ncc(-c4ccc(Nc5ncccc5F)cc4)n3n2)CC1` showed a concentration at 4 h in data set [4] of 1460 ng/mL. This compound also displayed a logD in data set [1] of 3.2. Besides, the remaining in data set [2] was 80%. Besides, the concentration at 1 h in data set [5] turned out to be 1660 ng/mL. The remaining at 0.5 h in data set [3] was determined as 47%.
In data set [1], `N[C@H]1CC[C@H](Nc2ccc3ncc(-c4cnc(Nc5ccccc5)nc4)n3n2)CC1` showed a logD of 1.6. The remaining in data set [2] was 89%. In data set [3], the remaining at 0.5 h came out at 92%.
The compound `CN1CCC(Nc2ccc3ncc(-c4ccc(Nc5ncccc5F)cc4)n3n2)CC1.Cl` had a t1/2 with Rattus norvegicus [6] of 4 h. The bioavailability in data set [7] amounted to 70%. In the data set on Rattus norvegicus [8], this compound registered a Vd of 8 L/kg.
In the case of `Fc1cccnc1Nc1ncc(-c2cnc3ccc(NCCN4CCCC4)nn23)cn1`, the log distribution coefficient (logD) in data set [1] is on record as 1.5.
On the same count and under the same terms, as for `CN1CCC(Cc2ccc3ncc(-c4cnc(Nc5ncccc5F)nc4)n3n2)CC1`, the figure is 1.3; as for `CN1CCN(c2ccc3ncc(-c4cnc(Nc5ncccc5F)nc4)n3n2)CC1`, 2.2.
`CN1CCC(Nc2ccc3ncc(-c4ccc(Nc5ncc(Cl)cc5F)cc4)n3n2)CC1` returned a logD in data set [1] of 3.7. Moreover, the remaining in data set [2] turned out to be 86%. Further, the remaining at 0.5 h in data set [3] was 61%.
Taken in the same sequence, the figures for `Cc1ccc(F)c(Nc2ccc(-c3cnc4ccc(NC5CCN(C)CC5)nn34)cc2)n1` were 3.5, 77% and 52%.
In the same order, the values of `CN1CCC(Nc2ccc3ncc(-c4ccc(Nc5ncccc5F)nc4)n3n2)CC1` are 3.1, 77% and 57%.
In the same order, the values of `Cc1ccc(F)c(Nc2ccc(-c3cnc4ccc(N[C@H]5CC[C@H](N)CC5)nn34)cc2)n1` are 2.2, 83% and 90%.
In data set [1], `CN1CCC(Oc2ccc3ncc(-c4cnc(Nc5ncccc5F)nc4)n3n2)C1` (racemic) showed a logD of 1.5.
Regarding `N[C@H]1CC[C@H](Nc2ccc3ncc(-c4cnc(Nc5ccccn5)nc4)n3n2)CC1`, the logD in data set [1] is 1.1. For the same compound, in data set [2], the remaining stood at 99%. For the same compound, the remaining at 0.5 h in data set [3] amounted to 93%.
For `Fc1cccnc1Nc1ncc(-c2cnc3ccc(NC4CCNC4)nn23)cn1` (racemic), in data set [1], the log distribution coefficient (logD) was 0.4.
As for `Cc1ccc(Nc2ncc(-c3cnc4ccc(N[C@H]5CC[C@H](N)CC5)nn34)cn2)nc1`, the logD in data set [1] was 1.1. The remaining in data set [2] amounted to 92%. For the same compound, the remaining at 0.5 h in data set [3] worked out at 100%.
`CN1CCC(Nc2ccc3ncc(-c4cnc(Nc5ncccc5F)nc4)n3n2)C1` (racemic) came in with a logD in data set [1] of 1.5.
Still for that read-out and setting: the value for `Cc1ccc2ncc(-c3cnc(Nc4ncccc4F)nc3)n2n1` was 2.5.
In data set [1], `N[C@H]1CC[C@H](Nc2ccc3ncc(-c4ccc(Nc5ncc(F)cc5F)cc4)n3n2)CC1` registered a logD of 2. In addition, the remaining in data set [2] worked out at 68%. Moreover, in data set [3], the remaining at 0.5 h came out at 87%.
Regarding `Fc1cccnc1Nc1ccc(-c2cnc3ccc(N[C@H]4CC[C@H](N5CCCC5)CC4)nn23)cn1`, in data set [1], the logD stood at 2.8. Also, in data set [2], the remaining came out at 71%. For the same compound, in data set [3], the remaining at 0.5 h is 88%.
Take `CN1CCN(CCNc2ccc3ncc(-c4cnc(Nc5ncccc5F)nc4)n3n2)CC1`: the logD in data set [1] was determined as 1.6.
The compound `Fc1cccnc1Nc1ncc(-c2cnc3ccc(N[C@H]4CC[C@H](N5CCCC5)CC4)nn23)cn1` had a logD in data set [1] of 1.9.
`N[C@H]1CC[C@H](Nc2ccc3ncc(-c4ccc(Nc5ncc(Cl)cc5F)cc4)n3n2)CC1`: in data set [1], the logD is 3.1. The remaining in data set [2] was found to be 77%. For the same compound, the remaining at 0.5 h in data set [3] was 57%.
In the same order, the values of `CN1CCC(Nc2ccc3ncc(-c4ccc(Nc5cccc(C(F)(F)F)n5)cc4)n3n2)CC1` are 3.4, 80% and 73%.
Taken in the same sequence, the figures for `N[C@H]1CC[C@H](Nc2ccc3ncc(-c4cnc(Nc5ncc(C(F)(F)F)cc5F)nc4)n3n2)CC1` were 1.6, 69% and 93%.
For the compound `CN1CCC(Nc2ccc3ncc(-c4ccc(Nc5ccc(C(F)(F)F)cn5)cc4)n3n2)CC1`, the logD in data set [1] worked out at 3.7. In addition, the remaining in data set [2] is 81%. In addition, the remaining at 0.5 h in data set [3] came out at 85%.
